Measurements published in ChEMBL document CHEMBL1122024, “Quantitative structure-inhibitory activity relationships of phenols and fatty acids for Bacillus subtilis spore germination” (J Med Chem, 1982).

Legend:
[1] = tested on: Bacillus subtilis; experiment: microbe, parasite or virus in culture; assay type: functional, organism-based; conditions: read-out: I50
[2] = physchem; conditions: octanol/water
[3] = physchem
[4] = physchem; conditions: octanol/water, pH 7.2
[5] = tested on: Bacillus subtilis; assay type: functional
[6] = tested on: Bacillus subtilis; experiment: Inhibitory activity on germination of Bacillus subtilis PCI219 spores was determined; No inhibition at 5*10e-2 M; assay type: functional, organism-based
Procedure, shortened: (§1)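 Unheated B. subtilis PCI219 spores (about 2.2×10^8 cells per mL) were incubated with the test compound in 0.1 mM L-alanine germinant and 0.05 M phosphate buffer, pH 7.2, at 37 °C. Germination was followed as the decrease in absorbance at 650 nm. The rate was taken as the slope of the steepest linear portion and compared with an inhibitor-free control.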

[7] = Dissociation constant was determined spectrophotometrically; Experiment 1; assay type: physicochemical
[8] = Distribution coefficient (log D) was determined at pH 7.2
[9] = tested on: Bacillus subtilis; experiment: Inhibitory activity on germination of Bacillus subtilis PCI219 spores was determined at 2 x 10E-4 M; assay type: functional
Procedure, shortened: as §1

[10] = tested on: Bacillus subtilis; experiment: Inhibitory activity on germination of Bacillus subtilis PCI219 spores was determined; No inhibition at 5e-2M; assay type: functional, organism-based
Procedure, shortened: as §1

[11] = tested on: Bacillus subtilis
[12] = tested on: Bacillus subtilis; experiment: Inhibitory activity on germination of Bacillus subtilis PCI219 spores was determined; No inhibition at 2.5e-3M; assay type: functional, organism-based
Procedure, shortened: as §1

Structure (SMILES)	IC50 [1] [µM]	logP [2]	pKa [3]	logD [4]	Log 1/I50 [5]	further results
Oc1ccccc1-c1ccccc1 [2-PHENYLPHENOL]	280	3.09	9.9	3.09	3.55 1/M	
Oc1c(Cl)cc(Cl)cc1Cl	130					
CCCCCCCCCCCC(=O)O [DODECANOATE]	1980	4.92	4.9	2.62	2.7 1/M	
Oc1c(Cl)cc(Cl)c(Cl)c1Cl	269	4.1	5.7	2.59	3.57 1/M	
Nc1cccc(O)c1 [3-AMINOPHENOL]	44700	0.16	9.9	0.16	1.35 1/M	
Oc1ccc(-c2ccccc2)cc1	129	3.2	9.5	3.2	3.89 1/M	
CCc1ccc(O)cc1	1600	2.26	10	2.26	2.8 1/M	
CC(C)(C)c1ccccc1O	34.5		11.3		4.46 1/M	
Oc1ccc(Cl)cc1Cl [2,4-DICHLOROPHENOL]	242	3.14		3.06	3.62 1/M	
CCCCCCCCCCCCC(=O)O [TRIDECANOATE]	750	5.42	4.9	3.12	3.12 1/M	
CCCCCCCC(=O)O [OCTANOIC ACID]	53500	2.92		0.62	1.27 1/M	
Oc1ccccc1 [PHENOL]	1500					
O=[N+]([O-])c1ccccc1O [NITROPHENOLATE]	3150	1.77	7.2	1.47	2.5 1/M	
O=C(O)c1ccc(O)cc1 [PARABEN]		1.57				I50 [6]: Not Active; pKa [7]: 9.4
Cc1cccc(O)c1 [METACRESOL]	2010	1.97	10.1	1.97	2.7 1/M	
Cc1cc(C)c(O)c(C)c1	1400	2.86	10.9	2.86	2.85 1/M	
O=[N+]([O-])c1cccc(O)c1 [3-NITRO-PHENOL]	901		8.4		3.05 1/M	logD [8]: 1.97
CC(C)(C)c1ccc(O)cc1	302					
COc1ccccc1O [GUAIACOL]	6310	1.33	9.9	1.33	2.2 1/M	
Oc1ccc(Br)cc1	717					
Oc1ccc(Cl)cc1 [PARACHLOROPHENOL]	797		9.4		3.1 1/M	
CC(C)Cc1ccccc1O	242	3.27	10.5	3.27	3.62 1/M	
CCCCCCCC/C=C\CCCCCCCC(=O)O [OLEIC ACID]						inhibition at 200 µM [9]: 30.2%
CCCCCCCCC(=O)O [NONANOATE]	8900	3.42	4.9	1.12	2.05 1/M	
CCCCCCCCCCCCCC(=O)O [MYRISTIC ACID]						inhibition at 200 µM [9]: 21%
CC/C=C\C/C=C\C/C=C\CCCCCCCC(=O)O [LINOLENIC ACID]						inhibition at 200 µM [9]: 32%
Cc1ccccc1O [ORTHOCRESOL]	1300	1.98	10.3	1.98	2.89 1/M	

Structure (SMILES)	IC50 [1] [µM]	logP [2]	pKa [3]	logD [4]	Log 1/I50 [5]	further results
Cc1ccc(O)cc1 [p-CRESOL]	3640			1.94	2.44 1/M	
Cc1ccc(C(C)C)c(O)c1 [THYMOL]	494		10.7		3.31 1/M	
CCCCCCCCCCCCCCCCCC(=O)O [STEARIC ACID]						inhibition at 200 µM [9]: 14.2%
O=Cc1ccc(O)cc1 [4-HYDROXYBENZALDEHYDE]	20000	1.37	7.6	1.22	1.7 1/M	
CC(C)c1ccc(O)cc1	674	2.86	10.1	2.86	3.17 1/M	
Oc1ccccc1Cl [2-CHLOROPHENOL]	562		8.5	2.13	3.25 1/M	
Nc1ccc(O)cc1 [4-AMINOPHENOL]			10.3			I50 [10]: No inhibition; Log 1/I50 [11]: No inhibition
CC(C)Cc1ccc(O)cc1	302	3.4	10.2	3.4	3.52 1/M	
COC(=O)c1ccc(O)cc1 [METHYLPARABEN]	2010				2.7 1/M	
Oc1c(Cl)c(Cl)c(Cl)c(Cl)c1Cl [PENTACHLOROPHENOL]	346		5		3.46 1/M	
CCCCC/C=C\C/C=C\CCCCCCCC(=O)O [LINOLEIC ACID]						inhibition at 200 µM [9]: 34.6%
CCCCCCCCCC(=O)O [DECANOIC ACID]	6030	3.92		1.62	2.22 1/M	
CCCCCCCCCCCCCCCC(=O)O [PALMITIC ACID]						inhibition at 200 µM [9]: 17.3%
COC(=O)c1ccccc1O [METHYL SALICYLATE]	1030	2.46	10.2	2.46	3 1/M	
CCCCCCCCCCC(=O)O [UNDECANOATE]	4470	4.42	4.9	2.12	2.35 1/M	
NC(Cc1ccc(O)cc1)C(=O)O (stereo not given)						I50 [12]: No inhibition
O=Cc1ccccc1O	3780		8.3		2.42 1/M	
CCCCCCC(=O)O [HEPTANOATE]	151000	2.42	4.9	0.12	0.82 1/M	
CC(C)c1ccccc1O	268	2.88	10.4	2.88	3.57 1/M	
Cc1cc(O)cc(O)c1 [ORCINOL]	16800		9.3		1.77 1/M	
Oc1c(Cl)cc(Cl)c(Cl)c1Cc1c(O)c(Cl)cc(Cl)c1Cl [HEXACHLOROPHENE]	198	7.54	5	5.54	3.7 1/M	
O=[N+]([O-])c1ccc(O)cc1 [P-NITROPHENOL]	6830		7.1	1.61	2.17 1/M	
Oc1cccc(O)c1 [RESORCINOL]	3830	0.78	9.4	0.78	2.42 1/M	
Oc1cc(Cl)c(Cl)cc1Cl [TRICLOFENOL]	128	3.72		3.31	3.89 1/M	
CCc1ccccc1O	493	2.47	10.2	2.47	3.31 1/M	
O=C(O)c1ccccc1O [SALICYLIC ACID]		2.24				I50 [6]: No inhibition
Nc1ccccc1O [QUESTIOMYCIN B]	29900	0.57	9.7	0.57	1.52 1/M	
